The record followed here is ChEMBL document CHEMBL1123346, “Pyrimidinones. 3. N-substituted 6-phenylpyrimidinones and pyrimidinediones with diuretic/hypotensive and antiinflammatory activity” (J Med Chem, 1986).

Data set [1] deals with Rattus norvegicus. The data set can be described thus: Compound was tested for urinary volume excretion in conscious rat at the dose of 3.0 mg/kg expressed as urinary excretion in treated rats/urinary excretion in control rats. On the set-up: dose 3 mg/kg. The note with it: in vivo. It is filed as ADME, organism-based, Urine. In a few lines:
(§1)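 Male rats (~160 g) fasted 24 h, water withheld 1.5 h; oral gavage of compound (0.3-100 mg/kg) in 25 mL/kg saline with 0.5% carboxymethylcellulose; 5 h urine collection in metabolism cages. Urine volume, Na+ and K+ (flame photometry) expressed as treated/control excretion ratio.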

Data set [2] can be described thus: Potassium salt excretion in conscious rat at the dose of 30 mg/kg expressed as urinary excretion in treated rats/urinary excretion in control rats. The note with it: in vivo. It is filed as ADME, organism-based, Urine. On the set-up: dose 30 mg/kg. In a few lines:
as §1

Data set [3] in a line: Potassium salt excretion in conscious rat at the dose of 3.0 mg/kg expressed as urinary excretion in treated rats/urinary excretion in control rats. The data set is classed as ADME, organism-based, Urine. On the set-up: dose 3 mg/kg. The note with it: in vivo. In a few lines:
as §1

The nature of data set [4]: Sodium salt excretion in conscious rat at the dose of 3.0 mg/kg expressed as urinary excretion in treated rats/urinary excretion in control rats. It is filed as ADME, organism-based, Urine. The note with it: in vivo. On the set-up: dose 3 mg/kg. In a few lines: as §1
Data set [5] is described as follows: Sodium salt excretion in conscious rat at the dose of 10 mg/kg expressed as urinary excretion in treated rats/urinary excretion in control rats. The note with it: in vivo. On the set-up: dose 10 mg/kg. The data set is classed as ADME, organism-based, Urine. In a few lines:
as §1

For data set [6], the system named is Rattus norvegicus. The data set can be described thus: Compound was tested for urinary volume excretion in conscious rat at the dose of 30 mg/kg expressed as urinary excretion in treated rats/urinary excretion in control rats. The data set is classed as ADME, organism-based, Urine. Further details: dose 30 mg/kg. The note with it: in vivo. In a few lines:
as §1

The nature of data set [7]: Sodium salt excretion in conscious rat at the dose of 1.0 mg/kg expressed as urinary excretion in treated rats/urinary excretion in control rats. The data set is classed as ADME, organism-based, Urine. Further details: dose 1 mg/kg. The note with it: in vivo. In a few lines:
as §1

Data set [8] is described as follows: Sodium salt excretion in conscious rat at the dose of 0.3 mg/kg expressed as urinary excretion in treated rats/urinary excretion in control rats. Further details: dose 0.3 mg/kg. The data set is classed as ADME, organism-based, Urine. The note with it: in vivo. Summed up:
as §1

Data set [9] is described as follows: Potassium salt excretion in conscious rat at the dose of 100 mg/kg expressed as urinary excretion in treated rats/urinary excretion in control rats. The data set is classed as ADME, organism-based, Urine. On the set-up: dose 100 mg/kg. The note with it: in vivo. In a few lines:
as §1

The subject of data set [10] is Rattus norvegicus. The data set can be described thus: Compound was tested for urinary volume excretion in conscious rat at the dose of 10 mg/kg expressed as urinary excretion in treated rats/urinary excretion in control rats. The data set is classed as ADME, organism-based, Urine. On the set-up: dose 10 mg/kg. The note with it: in vivo. In a few lines:
as §1

In data set [11] the test system is Rattus norvegicus. The data set can be described thus: Compound was tested for urinary volume excretion in conscious rat at the dose of 100 mg/kg expressed as urinary excretion in treated rats/urinary excretion in control rats. The data set is classed as ADME, organism-based, Urine. On the set-up: dose 100 mg/kg. The note with it: in vivo. In a few lines:
as §1

The test system of data set [12] is Rattus norvegicus. The data set can be described thus: Blood pressure change in rats after oral administration of 50 mg/kg dose after 4 hours. It is filed as functional. Summed up:
(§2)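 Restrained female Sprague–Dawley rats with indwelling aortic cannulas exteriorized at the nape; direct arterial pressure via transducer, mean pressure by electrical integration of phasic pressure. Readings before and 4 and 24 h after oral dosing (carboxymethylcellulose suspension, 10 mL/kg). Value is change in mean arterial pressure, averaged over two animals.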

The test system of data set [13] is Rattus norvegicus. The data set can be described thus: Blood pressure change in rats after oral administration of 50 mg/kg dose after 24 hours. It is filed as functional. In a few lines:
as §2

The subject of data set [14] is Rattus norvegicus. The data set can be described thus: Compound was tested for urinary volume excretion in conscious rat at the dose of 0.3 mg/kg expressed as urinary excretion in treated rats/urinary excretion in control rats. The data set is classed as ADME, organism-based, Urine. Further details: dose 0.3 mg/kg. The note with it: in vivo. Summed up:
as §1

Data set [15] is filed under the species Rattus norvegicus. The data set can be described thus: Diuretic activity in rats. The data set is classed as functional, Urine. In a few lines: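 Male rats (~160 g) fasted 24 h, water withheld 1.5 h, both withheld during test. Gavage 25 mL/kg 0.9% saline with 0.5% carboxymethylcellulose containing compound at 40 mg/kg; urine collected 5 h in metabolism cages. Two-stage test, T/C urine volume per stage; active if product of stage T/Cs ≥3.34.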

A short description of data set [16]: Sodium salt excretion in conscious rat at the dose of 30 mg/kg expressed as urinary excretion in treated rats/urinary excretion in control rats. The data set is classed as ADME, organism-based, Urine. The note with it: in vivo. Further details: dose 30 mg/kg. In a few lines: as §1
Data set [17] is described as follows: Potassium salt excretion in conscious rat at the dose of 1.0 mg/kg expressed as urinary excretion in treated rats/urinary excretion in control rats. The note with it: in vivo. On the set-up: dose 1 mg/kg. It is filed as ADME, organism-based, Urine. Summed up: as §1
The nature of data set [18]: Potassium salt excretion in conscious rat at the dose of 0.3 mg/kg expressed as urinary excretion in treated rats/urinary excretion in control rats. It is filed as ADME, organism-based, Urine. On the set-up: dose 0.3 mg/kg. The note with it: in vivo. Summed up:
as §1

Data set [19] can be described thus: Sodium salt excretion in conscious rat at the dose of 100 mg/kg expressed as urinary excretion in treated rats/urinary excretion in control rats. The note with it: in vivo. The data set is classed as ADME, organism-based, Urine. Further details: dose 100 mg/kg. Summed up: as §1
Data set [20] relates to Rattus norvegicus. The data set can be described thus: Compound was tested for urinary volume excretion in conscious rat at the dose of 1.0 mg/kg expressed as urinary excretion in treated rats/urinary excretion in control rats. On the set-up: dose 1 mg/kg. The note with it: in vivo. The data set is classed as ADME, organism-based, Urine. In a few lines:
as §1

Data set [21] in a line: Potassium salt excretion in conscious rat at the dose of 10 mg/kg expressed as urinary excretion in treated rats/urinary excretion in control rats. The note with it: in vivo. It is filed as ADME, organism-based, Urine. Further details: dose 10 mg/kg. Summed up: as §1
Data set [22] has as its system Rattus norvegicus. The data set can be described thus: Inhibition of RPAR administered perorally at 50 mg/kg dose. It is filed as functional. The note with it: route oral. Summed up: (§3)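 Male Wistar rats (180-200 g), 5-10/group, dosed orally (water with Tween-80 suspension) 1 h before iv sensitization with 1 mg bovine serum albumin; 24-h fasted. 60 min later subplantar challenge with 200 µg anti-BSA in left hindpaw. Paw swelling by mercury displacement plethysmography at 2 h post-challenge.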

Data set [23] concerns Rattus norvegicus. The data set can be described thus: Inhibition of RPAR administered perorally at 100 mg/kg dose. The note with it: route oral. It is filed as functional. In a few lines: as §3
In data set [24] the test system is Rattus norvegicus. The data set can be described thus: Inhibition of RPAR administered perorally at 25 mg/kg dose. It is filed as functional. The note with it: route oral. Summed up: as §3

The inhibition in vivo is the relative decrease from the control value, in per cent. Lower therefore signals a response near the control.

In the case of `Cn1c(-c2ccccc2)c(Cl)c(=O)[nH]c1=O`, the Urinary volume is 0.8 in the data set with Rattus norvegicus [1]; 1.6 in the data set with Rattus norvegicus [6]; 1.1 in the data set on Rattus norvegicus [10]; 1.6 in the data set on Rattus norvegicus [11]; 0.9 with Rattus norvegicus [14]; 0.9 with Rattus norvegicus [20]. The “K+ excretion” value in [2] is 1.7; in data set [3] it was 1.1; in [9] it was 1.9; in data set [17] it was 1.2; in data set [18], 0.9; in data set [21], 1.3. Further, the “Na+ excretion” value is 0.9 in data set [4]; 1.1 in [5]; 1.1 in [7]; 1.1 in data set [8]; 1.6 in data set [16]; 1.6 in data set [19]. In addition, the MABP change in the data set on Rattus norvegicus [12] and with Rattus norvegicus [13] was 2 mmHg each time. Besides, the Diuretic activity in the data set listed under Rattus norvegicus [15] is on record as 3.49.
In the case of `Oc1nc(O)c(I)c(-c2ccccc2)n1`, the MABP change in the data set with Rattus norvegicus [12] came to 7 mmHg; with Rattus norvegicus [13], 11 mmHg. Also, the Diuretic activity in the data set filed under Rattus norvegicus [15] was found to be 5.43. Also, testing at 50 mg/kg with Rattus norvegicus [22] gave an inhibition in vivo of 41%. The inhibition in vivo at 100 mg/kg in the data set with Rattus norvegicus [23] is 48%.
With `Cn1c(=O)[nH]c(-c2ccccc2)c(Br)c1=O`, the MABP change was -1 mmHg in the data set on Rattus norvegicus [12] and 6 mmHg in the data set with Rattus norvegicus [13].
On to `N=C(N)Nc1nc(O)c(I)c(-c2ccccc2)n1`, for which the MABP change is recorded as -2 mmHg in the data set with Rattus norvegicus [12] and 3 mmHg with Rattus norvegicus [13].
The matching figures for `N=C(N)NCCN1CCCCCCC1` [GUANETHIDINE]: -16 mmHg and 9 mmHg.
The matching figures for `CC(=O)Nc1nc(O)c(I)c(-c2ccccc2)n1`: 3 mmHg and 9 mmHg.
The matching figures for `Nc1nc(=O)c(Br)c(-c2ccccc2)n1O`: 6 mmHg and -1 mmHg.
`Cn1c(-c2ccccc2)c(Br)c(=O)[nH]c1=O` returned an inhibition in vivo at 25 mg/kg with Rattus norvegicus [24] of 22%. The MABP change in the data set with Rattus norvegicus [12] and with Rattus norvegicus [13] was 1 mmHg throughout. The inhibition in vivo at 50 mg/kg with Rattus norvegicus [22] is 43%. In the data set on Rattus norvegicus [23], this molecule gave an inhibition in vivo at 100 mg/kg of 57%.
Take `Nc1nc(O)c(I)c(-c2ccccc2)n1`: the MABP change in the data set with Rattus norvegicus [12] is -7 mmHg; with Rattus norvegicus [13], -12 mmHg. The molecule also came in with an inhibition in vivo at 50 mg/kg with Rattus norvegicus [22] of 3%. For the same molecule, the inhibition in vivo at 100 mg/kg in the data set with Rattus norvegicus [23] was 8%.
For `N=C(N)Nc1nc(O)c(Br)c(-c2ccccc2)n1`, the figures for the MABP change in the data set on Rattus norvegicus [12] and in the data set with Rattus norvegicus [13] were -2 mmHg and -1 mmHg, respectively.
As to `Oc1nc(O)c(Br)c(-c2ccccc2)n1`, the Urinary volume was found to be 1.1 in the data set on Rattus norvegicus [1]; 1.5 in the data set with Rattus norvegicus [6]; 1.2 in the data set with Rattus norvegicus [10]; 2.1 in the data set with Rattus norvegicus [11]; 0.9 with Rattus norvegicus [14]; 1 in the data set with Rattus norvegicus [20]. Moreover, the “K+ excretion” value in data set [2] stood at 1.2; in data set [3], 1; in data set [9], 1.8; in [17], 1; in data set [18] it was 1; in [21], 0.9. Also, the “Na+ excretion” value in data set [4] came out at 1; in [5], 1.2; in [7] it was 1.2; in data set [8], 1.2; in [16] it was 1.4; in [19], 1.9. For the same molecule, the figures for the MABP change with Rattus norvegicus [12] and in the data set on Rattus norvegicus [13] were 6 mmHg and 5 mmHg, respectively. Further, the Diuretic activity in the data set filed under Rattus norvegicus [15] was 3.53. The inhibition in vivo at 50 mg/kg in the data set on Rattus norvegicus [22] is 46%. In the data set with Rattus norvegicus [23], this molecule returned an inhibition in vivo at 100 mg/kg of 58%.
`Cn1c(-c2ccccc2)c(I)c(=O)[nH]c1=O` had an inhibition in vivo at 25 mg/kg in the data set with Rattus norvegicus [24] of 33%. Further, the figures for the MABP change in the data set with Rattus norvegicus [12] and in the data set with Rattus norvegicus [13] were 15 mmHg and -1 mmHg, respectively. Moreover, testing at 50 mg/kg in the data set with Rattus norvegicus [22] gave an inhibition in vivo of 44%. Besides, the inhibition in vivo at 100 mg/kg with Rattus norvegicus [23] was 73%.
